For data set [1] the following is noted: rat; ref unpublished data; cited from earlier work.
Data set [2] concerns HepG2 cells. Nature of the data set: In vitro ROS assay. It is filed as cell-based, human. The settings on record: nominal media concentrations up to 200 μM, 1 h or 24 h.
For data set [3], the target named is human BSEP ABC transporter (Homo sapiens, UniProt O95342). Nature of the data set: BSEP vesicular transport inhibition Ki determination assay. It counts as biochemical. The method, boiled down:
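Inside-out membrane vesicles expressing BSEP. Transporter-specific taurocholate accumulation was measured across a range of test compound concentrations.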

The conditions of data set [4]: ref Wolenski et al., 2017; cited from earlier work.
In data set [5] the test system is primary human hepatocytes. The settings on record: ref Wolenski et al., 2017; cited from earlier work.
A further data set has as its system TAK-875-treated patients. The settings on record: cited from earlier work; for patients with ALT elevations > 3× ULN: clinical.
The target of a further data set is T1, human NTCP (Homo sapiens, UniProt Q14973).
T1 sequence (Q14973 1-349): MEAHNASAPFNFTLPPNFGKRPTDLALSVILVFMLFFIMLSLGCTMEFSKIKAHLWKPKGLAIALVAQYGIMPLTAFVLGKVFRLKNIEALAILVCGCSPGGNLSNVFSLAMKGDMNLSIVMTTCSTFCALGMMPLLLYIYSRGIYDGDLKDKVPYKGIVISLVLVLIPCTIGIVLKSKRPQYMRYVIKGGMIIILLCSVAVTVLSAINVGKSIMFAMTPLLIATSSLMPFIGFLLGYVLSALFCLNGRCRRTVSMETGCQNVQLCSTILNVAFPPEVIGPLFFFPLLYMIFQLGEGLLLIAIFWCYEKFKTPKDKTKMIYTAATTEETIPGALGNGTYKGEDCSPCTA
Kind of data set: NTCP uptake transporter inhibition Ki determination in CHO cells. It counts as cell-based. The settings on record: based on alpha >> 1, increasing Km, nearly constant Vmax.

The subject of the next data set is patients with T2D. The settings on record: Phase II clinical trials, ref Kaku et al., 2015; cited from earlier work.
Data set [6] deals with HepG2 cells. The settings on record: ref Otieno et al., 2018, cited from earlier work; for effect on OCR / basal respiration: HepG2 cells.

pKi: −log10 of the molar value. Entries after “also recorded” stand apart in the source; their conditions may differ. Where two headings read alike, the source gives them in different places.

human BSEP ABC transporter, sequence (O95342 whole entry): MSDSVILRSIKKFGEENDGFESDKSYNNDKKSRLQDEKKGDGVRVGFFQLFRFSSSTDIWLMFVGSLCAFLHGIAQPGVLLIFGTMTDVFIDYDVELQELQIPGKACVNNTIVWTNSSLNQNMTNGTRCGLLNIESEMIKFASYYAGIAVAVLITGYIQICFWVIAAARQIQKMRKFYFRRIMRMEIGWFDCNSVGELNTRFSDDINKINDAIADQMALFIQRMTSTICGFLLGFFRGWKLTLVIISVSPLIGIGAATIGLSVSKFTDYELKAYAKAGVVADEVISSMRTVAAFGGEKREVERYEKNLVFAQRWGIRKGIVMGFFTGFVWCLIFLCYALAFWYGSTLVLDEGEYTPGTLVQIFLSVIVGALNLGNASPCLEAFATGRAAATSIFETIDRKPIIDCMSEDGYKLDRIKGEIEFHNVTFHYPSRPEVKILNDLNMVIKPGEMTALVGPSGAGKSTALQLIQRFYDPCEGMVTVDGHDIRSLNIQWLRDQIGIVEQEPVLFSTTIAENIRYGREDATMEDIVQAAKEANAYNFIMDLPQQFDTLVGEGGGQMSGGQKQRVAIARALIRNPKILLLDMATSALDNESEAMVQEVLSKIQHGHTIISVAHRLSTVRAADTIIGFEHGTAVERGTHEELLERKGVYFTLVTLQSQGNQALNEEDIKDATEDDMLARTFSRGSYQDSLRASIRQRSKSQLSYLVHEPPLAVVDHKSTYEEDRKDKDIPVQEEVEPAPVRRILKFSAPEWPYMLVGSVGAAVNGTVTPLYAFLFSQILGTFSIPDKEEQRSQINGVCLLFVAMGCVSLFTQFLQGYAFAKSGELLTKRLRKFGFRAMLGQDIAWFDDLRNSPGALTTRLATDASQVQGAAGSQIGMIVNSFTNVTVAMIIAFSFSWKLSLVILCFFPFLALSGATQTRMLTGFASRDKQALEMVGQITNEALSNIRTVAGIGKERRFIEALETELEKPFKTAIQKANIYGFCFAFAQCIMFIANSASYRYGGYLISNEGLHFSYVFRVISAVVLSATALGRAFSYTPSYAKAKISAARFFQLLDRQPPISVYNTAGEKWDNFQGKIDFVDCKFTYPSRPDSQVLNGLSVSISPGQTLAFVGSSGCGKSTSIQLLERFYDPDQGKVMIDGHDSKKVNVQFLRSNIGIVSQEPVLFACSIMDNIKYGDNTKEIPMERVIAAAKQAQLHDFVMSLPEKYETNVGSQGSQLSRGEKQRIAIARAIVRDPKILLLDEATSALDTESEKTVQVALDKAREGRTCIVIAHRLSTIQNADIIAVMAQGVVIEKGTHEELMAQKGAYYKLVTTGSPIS

The term pKi denotes −log10 of the Ki, conventionally taken in molar units. Higher therefore signals a low Ki. In the case of `Cc1cc(OCCCS(C)(=O)=O)cc(C)c1-c1cccc(COc2ccc3c(c2)OC[C@H]3CC(=O)O)c1` [TAK-875, fasiglifam], the “concentration in liver versus plasma” value in [1] was “roughly equivalent”. Further, the “ROS production / oxidative stress (DHE fluorescence)” value in the data set on HepG2 cells [2] is listed as “not observed”. Also, in data set [3], the pKi was 4.76. Further, the “mode of BSEP inhibition” value in data set [3] (based on alpha value, Km and Vmax trends) is listed as “mixed”. In data set [3] (mixed-type inhibition model), the “BSEP alpha constant for inhibition” value is reported as 2.172. The compound-induced oxidative stress result in data set [4] was “no evidence of compound-induced oxidative stress was detected; also recorded: not found to be inducers of oxidative stress”. Also, the “effect on oxygen consumption rate (OCR)” value in [5] is “reduce the oxygen consumption rate (OCR) in a dose-dependent manner”. The “cases of serious liver injury, incidence” value in the data set on TAK-875-treated patients (clinical trials, ref Marcinak et al., 2018) is given as 0.03%. For the same compound, the “patients with ALT elevations > 3× ULN” value in the data set with TAK-875-treated patients (daily doses of 200 mg, ref unpublished data) is recorded as 4.0%; in the data set on TAK-875-treated patients (daily doses ranging from 25 to 50 mg, ref Marcinak et al., 2018), 2.8%. The “cases of serious liver injury” value in the data set on TAK-875-treated patients (in 9139 TAK-875-treated patients, ref Marcinak et al., 2018) is recorded as 3 cases. Moreover, at human NTCP, the “mode of NTCP inhibition” value is “competitive”. The “effect on blood glucose levels and HbA1c” value in the data set on patients with T2D was “lowered blood glucose levels and glycated hemoglobin (HbA1c)”. In the data set with HepG2 cells [6], the “effect on OCR / basal respiration” value is “dose-dependent reduction in OCR”.
Turning to `Cc1cc(OCCCS(C)(=O)=O)cc(C)c1-c1cccc(COc2ccc3c(c2)OC[C@H]3CC(=O)O[C@@H]2O[C@H](C(=O)O)[C@@H](O)[C@H](O)[C@H]2O)c1` [TAK-875-Glu], the compound-induced oxidative stress result in data set [4] is on record as “no evidence of compound-induced oxidative stress was detected; also recorded: not found to be inducers of oxidative stress”. The “effect on oxygen consumption rate (OCR)” value in data set [5] was “reduce the oxygen consumption rate (OCR) in a dose-dependent manner”. Besides, in the data set on HepG2 cells [6], the “effect on OCR / basal respiration” value is recorded as “no effect on basal respiration” and the effects on mitochondria result is listed as “negligible effects on mitochondria”.

Source of the values: paper PMC6358270 (Toxicological Sciences, 2018).
